Source: ChEMBL document CHEMBL1131578, “Design of a new class of orally active fibrinogen receptor antagonists” (J Med Chem, 1998)
pIC50: −log10 of the molar value. Values belong to the compound of their own block, whether it stands above or below them. Residues, ends and D or L forms follow the SMILES beside them.

Columns and labels:
[1] = target: Integrin alpha-V/beta-3 (Homo sapiens); test: Inhibition of HUVEC adhesion to fibrinogen-coated plates
[2] = Compound was evaluated for the rate of degradation by Carboxypeptidase A.; type: ADME
Outline: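 Bovine pancreatic carboxypeptidase A diluted in 5% LiCl, activity checked with hippuryl-L-phenylalanine. Substrate made up at 1.0 mM in 0.05 M Tris with 1.0 M NaCl, pH 7.5, then combined with enzyme (2.0 units total). Incubated 60 min at room temperature, with hydrolysis followed by HPLC every 9 min. Rate of hydrolysis normalized to 1 unit of enzyme.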

[3] = target: Integrin alpha-V/beta-3 (Homo sapiens); test: Inhibition of HUVEC adhesion to fibronectin-coated plates
[4] = target: T1, Integrin alpha-IIb/beta-3 (Homo sapiens, UniProt P05106+P08514); test: Inhibition of radiolabeled fibrinogen binding to activated human platelets.; type: functional
Outline: (§1)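 Washed human platelets at 1×10^8/mL in Tyrode's buffer, run in duplicate. Inhibitor and labelled fibrinogen added before agonist, either TRAP (SFLLRN-NH2) 100 μM or ADP 10 μM. Incubated 30 min at room temperature, spun through a 20% sucrose cushion, pellet γ-counted. IC50 determined.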
Target sequence in this assay (P05106 27-788 limits assumed): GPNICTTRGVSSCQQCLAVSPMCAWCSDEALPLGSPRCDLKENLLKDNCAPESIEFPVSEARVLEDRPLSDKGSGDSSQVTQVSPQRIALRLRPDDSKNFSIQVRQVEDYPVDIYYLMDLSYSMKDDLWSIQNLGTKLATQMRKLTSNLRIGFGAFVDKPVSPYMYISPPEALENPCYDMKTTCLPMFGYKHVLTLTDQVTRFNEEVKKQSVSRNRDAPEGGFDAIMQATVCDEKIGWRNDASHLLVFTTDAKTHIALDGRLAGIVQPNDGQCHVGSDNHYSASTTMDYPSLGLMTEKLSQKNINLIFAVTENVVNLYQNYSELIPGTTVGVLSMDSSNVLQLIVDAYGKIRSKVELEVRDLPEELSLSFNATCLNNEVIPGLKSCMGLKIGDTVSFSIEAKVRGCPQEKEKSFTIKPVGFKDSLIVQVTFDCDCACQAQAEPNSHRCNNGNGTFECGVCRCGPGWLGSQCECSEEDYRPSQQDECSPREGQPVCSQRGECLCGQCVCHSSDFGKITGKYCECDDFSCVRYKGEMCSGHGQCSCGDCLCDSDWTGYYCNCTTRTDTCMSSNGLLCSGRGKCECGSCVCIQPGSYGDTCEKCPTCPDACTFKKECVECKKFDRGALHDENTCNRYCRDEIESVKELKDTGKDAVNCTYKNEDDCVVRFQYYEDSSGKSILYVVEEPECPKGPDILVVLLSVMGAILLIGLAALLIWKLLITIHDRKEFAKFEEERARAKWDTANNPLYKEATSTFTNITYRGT
Target sequence in this assay (P08514 32-887 limits assumed): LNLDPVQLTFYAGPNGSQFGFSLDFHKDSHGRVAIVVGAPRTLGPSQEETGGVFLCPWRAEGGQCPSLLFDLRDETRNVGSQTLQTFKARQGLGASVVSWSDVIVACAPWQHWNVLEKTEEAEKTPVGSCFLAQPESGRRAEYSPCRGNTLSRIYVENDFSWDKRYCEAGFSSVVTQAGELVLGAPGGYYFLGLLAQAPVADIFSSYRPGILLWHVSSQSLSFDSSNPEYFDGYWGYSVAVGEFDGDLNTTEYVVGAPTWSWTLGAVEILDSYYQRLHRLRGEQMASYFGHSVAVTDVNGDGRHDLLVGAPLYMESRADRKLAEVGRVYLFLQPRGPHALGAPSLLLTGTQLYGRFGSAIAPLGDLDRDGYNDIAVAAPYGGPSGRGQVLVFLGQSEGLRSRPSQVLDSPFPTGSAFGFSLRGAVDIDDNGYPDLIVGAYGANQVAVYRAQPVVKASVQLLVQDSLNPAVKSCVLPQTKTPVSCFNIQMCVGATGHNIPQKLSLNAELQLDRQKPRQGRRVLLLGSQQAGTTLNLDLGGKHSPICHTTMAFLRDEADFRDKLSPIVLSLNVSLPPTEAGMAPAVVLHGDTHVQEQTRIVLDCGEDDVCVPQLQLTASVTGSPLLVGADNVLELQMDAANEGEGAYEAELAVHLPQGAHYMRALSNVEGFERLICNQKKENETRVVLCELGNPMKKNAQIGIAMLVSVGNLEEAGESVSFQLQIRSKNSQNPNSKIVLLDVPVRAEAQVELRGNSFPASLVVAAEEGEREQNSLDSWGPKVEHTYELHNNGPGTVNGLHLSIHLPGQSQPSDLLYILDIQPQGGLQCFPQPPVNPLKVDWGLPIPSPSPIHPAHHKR
Target sequence in this assay (P08514 891-1039 limits assumed): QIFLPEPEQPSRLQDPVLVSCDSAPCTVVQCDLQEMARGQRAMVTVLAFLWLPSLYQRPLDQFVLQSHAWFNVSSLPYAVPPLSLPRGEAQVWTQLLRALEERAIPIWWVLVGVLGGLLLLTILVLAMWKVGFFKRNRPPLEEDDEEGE

[5] = target: Integrin alpha-V/beta-3 (Homo sapiens); test: Inhibition of HUVEC adhesion to vitronectin-coated plates
[6] = target: T1, Integrin alpha-IIb/beta-3; test: Ability to inhibit the aggregation of fixed human platelets; type: functional
Outline: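 Human gel-filtered platelets activated with α-thrombin 1 U/mL (final) for 2 min at room temperature, then thrombin inhibitor 20 μM, fixed in 0.5% paraformaldehyde for 30 min, washed and resuspended at 2×10^8 cells/mL in Tyrode's-HSA. Compound preincubated 1 min with the suspension. Rate relative to no-antagonist control; IC50 calculated.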
Target sequence in this assay (P05106 27-788 limits assumed): as the sequence (P05106 27-788 limits assumed) above
Target sequence in this assay (P08514 32-887 limits assumed): as the sequence (P08514 32-887 limits assumed) above
Target sequence in this assay (P08514 891-1039 limits assumed): as the sequence (P08514 891-1039 limits assumed) above

[7] = target: T1, Integrin alpha-IIb/beta-3; test: Inhibition of radiolabeled fibrinogen binding to activated human platelets; type: functional
Outline: as §1
Target sequence in this assay (P05106 27-788 limits assumed): as the sequence (P05106 27-788 limits assumed) above
Target sequence in this assay (P08514 32-887 limits assumed): as the sequence (P08514 32-887 limits assumed) above
Target sequence in this assay (P08514 891-1039 limits assumed): as the sequence (P08514 891-1039 limits assumed) above

[8] = target: T1, Integrin alpha-IIb/beta-3; test: Percent inhibition of ex vivo platelet aggregation after 3 hours of administration; type: functional, organism-based; details: concentration not given here
Outline: (§2)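 Mongrel dogs of either sex dosed by intragastric gavage, compound dissolved in deionized water. Citrated venous blood drawn 10 min predose and at 1, 3, 6, 12 and 24 h. PRP adjusted to 300 000 platelets/μL, stirred at 37 °C, primed with epinephrine 1 μM, then ADP 10 μM added. Light-transmission slope read in duplicate, expressed as % decrease versus predose PRP. Mean of at least two dogs per dose.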

[9] = target: T1, Integrin alpha-IIb/beta-3; test: Percent inhibition of ex vivo platelet aggregation after 1 hour of administration; type: functional, organism-based; details: concentration not given here
Outline: as §2

[10] = target: T1, Integrin alpha-IIb/beta-3; test: Percent inhibition of ex vivo platelet aggregation after 6 hours of administration; type: functional, organism-based; details: concentration not given here
Outline: as §2

[11] = target: T1, Integrin alpha-IIb/beta-3; test: Inhibition of ex vivo platelet aggregation after 3 hr treatment; type: functional; details: concentration not given here
Outline: as §2

[12] = target: T1, Integrin alpha-IIb/beta-3; test: Inhibition of ex vivo platelet aggregation after 6 hr treatment; type: functional; details: concentration not given here
Outline: as §2

[13] = target: T1, Integrin alpha-IIb/beta-3; test: Inhibition of ex vivo platelet aggregation after 1 hr treatment; type: functional; details: concentration not given here
Outline: as §2

Structure (SMILES): CCN(CC(=O)N[C@@H](CC(=O)O)C(=O)N[C@@H](Cc1cccc2ccccc12)C(=O)O)C(=O)CCCC1CCNCC1
Activity [2]: 3.1 nmol/min/unit
pIC50 [4]: 7.66
pIC50 [6]: 6.96

Structure (SMILES): CCN(CC(=O)N[C@@H](CC(=O)O)C(=O)N[C@@H](CC1CCCC2CCCCC21)C(=O)O)C(=O)CCCC1CCNCC1 (stereo partly specified)
pIC50 [7]: 7.96
pIC50 [6]: 7.72

Structure (SMILES): CCN(CC(=O)N[C@@H](CC(=O)O)C(=O)N[C@@H](C(=O)O)C(C)C)C(=O)CCCC1CCNCC1
pIC50 [7]: 6.59
pIC50 [6]: 6.14

Structure (SMILES): CCN(CC(=O)N[C@@H](CC(=O)O)C(=O)N[C@@H](CCCC1CCCCC1)C(=O)O)C(=O)CCCC1CCNCC1
pIC50 [6]: 7.28

Structure (SMILES): CCN(CC(=O)N[C@@H](CC(=O)O)C(=O)N[C@H](C(=O)O)C1CCCCC1)C(=O)CCCC1CCNCC1
pIC50 [6]: 7.49

Structure (SMILES): CCN(CC(=O)N[C@@H](CC(=O)O)C(=O)N[C@H](CC1CCCCC1)C(=O)O)C(=O)CCCC1CCNCC1
pIC50 [6]: 5.86

Structure (SMILES): CCN(CC(=O)N[C@@H](CC(=O)O)C(=O)N[C@H](C(=O)O)C(C)C)C(=O)CCC1CCNCC1
pIC50 [6]: 6.11

Structure (SMILES): CC(C)[C@H](NC(=O)[C@H](CC(=O)O)NC(=O)CNC(=O)CCCC1CCNCC1)C(=O)O
inhibition [8]: 0%
pIC50 [6]: 5.97
inhibition [9]: 47%

Structure (SMILES): CCCC[C@H](NC(=O)[C@H](CC(=O)O)NC(=O)CN(CC)C(=O)CCCC1CCNCC1)C(=O)O
pIC50 [7]: 7.96
Activity [2]: 7.4 nmol/min/unit
pIC50 [6]: 6.89

Structure (SMILES): CCN(CC(=O)N[C@@H](CC(=O)O)C(=O)N[C@H](C(=O)O)C(C)C)C(=O)CCCC1CCNCC1
pIC50 [7]: 8.10
inhibition [10]: 20%
inhibition [8]: 66%
pIC50 [6]: 7.57
inhibition [9]: 80%

Structure (SMILES): CCN(CC(=O)N[C@@H](CC(=O)O)C(=O)N[C@@H](Cc1ccc2ccccc2c1)C(=O)O)C(=O)CCCC1CCNCC1
pIC50 [4]: 7.66

Structure (SMILES): CCN(CC(=O)N[C@@H](CC(=O)O)C(=O)NCCC1CCCCC1)C(=O)CCCC1CCNCC1
pIC50 [4]: 8.00
pIC50 [6]: 7.14

Structure (SMILES): CCN(CC(=O)N[C@@H](CC(=O)O)C(=O)N[C@@H](CC(C)(C)C)C(=O)O)C(=O)CCCC1CCNCC1
pIC50 [7]: 7.14
pIC50 [6]: 7.09

Structure (SMILES): CCOC(=O)[C@H](CC1CCCCC1)NC(=O)[C@H](CC(=O)O)NC(=O)CN(CC)C(=O)CCCC1CCNCC1
pIC50 [7]: 7.80
pIC50 [6]: 7.19

Continued, values first:

pIC50 [1]: 2.99
Activity [2]: 0.6 nmol/min/unit
pIC50 [3]: < 2.76
pIC50 [4]: 7.77
pIC50 [5]: < 2.78
pIC50 [6]: 7.59
Structure (SMILES): CCN(CC(=O)N[C@@H](CC(=O)O)C(=O)N[C@@H](CC1CCCCC1)C(=O)O)C(=O)CCCC1CCNCC1

pIC50 [6]: 7.49
Structure (SMILES): CCN(CC(=O)N[C@@H](CC(=O)O)C(=O)N[C@@H](CC1CCCCCC1)C(=O)O)C(=O)CCCC1CCNCC1

pIC50 ([1]; huvec): 2.71
pIC50 ([3]; huvec): < 2.62
pIC50 [4]: 7.96
pIC50 ([5]; huvec): < 2.60
pIC50 [6]: 7.51
Structure (SMILES): CCN(CC(=O)N[C@@H](CC(=O)O)C(=O)N[C@@H](CCC1CCCCC1)C(=O)O)C(=O)CCCC1CCNCC1

pIC50 [6]: 7.19
Structure (SMILES): CCN(CC(=O)N[C@@H](CC(=O)O)C(=O)N[C@@H](Cc1ccccc1)C(=O)O)C(=O)CCCC1CCNCC1

pIC50 [6]: 5.00
Structure (SMILES): CC(C)[C@H](NC(=O)[C@H](CC(=O)O)NC(=O)CNC(=O)[C@@H](N)CCCNC(=N)N)C(=O)O (H-RGDV-OH)

pIC50 [6]: 7.11
Structure (SMILES): CCN(CC(=O)N[C@@H](CC(=O)O)C(=O)N[C@@H](CC1CCCCCCC1)C(=O)O)C(=O)CCCC1CCNCC1

pIC50 [6]: 7.02
Structure (SMILES): CCN(CC(=O)N[C@@H](CC(=O)O)C(=O)N[C@@H](CC1CCC2CCCCC2C1)C(=O)O)C(=O)CCCC1CCNCC1 (stereo partly specified)

pIC50 [6]: 6.68
Structure (SMILES): CCN(CC(=O)N[C@@H](CC(=O)O)C(=O)N[C@H](C(=O)O)C(C)C)C(=O)CCCCC1CCNCC1

pIC50 [6]: 6.89
Structure (SMILES): CCN(CC(=O)N[C@@H](CC(=O)O)C(=O)N[C@@H](CO)CC1CCCCC1)C(=O)CCCC1CCNCC1

pIC50 [6]: 6.33
Structure (SMILES): CCN(CC(=O)N[C@@H](CC(=O)O)C(=O)N[C@H](C(=O)O)C(C)C)C(=O)CCCCCNC(=N)N

inhibition [11]: 0%
inhibition [12]: 0%
inhibition [13]: 23%
Structure (SMILES): CCN(CC(=O)N[C@@H](CC(=O)O)C(=O)N[C@H](C(=O)O)C(C)C)C(=O)CCCCN=C(N)N

pIC50 [1]: < 2.63
pIC50 [3]: < 2.62
pIC50 [4]: 7.55
pIC50 [6]: 7.01
Structure (SMILES): CCN(CC(=O)N[C@@H](CC(=O)O)C(=O)N[C@@H](CC1CCCCC1)C(N)=O)C(=O)CCCC1CCNCC1

pIC50 [6]: 7.33
Structure (SMILES): CCN(CC(=O)N[C@@H](CC(=O)O)C(=O)N[C@@H](CC1CCCC1)C(=O)O)C(=O)CCCC1CCNCC1
